Measured values from different studies.
Lines come from different studies, so protocols differ. Converted amounts (≈) assume the structure as drawn.
Organism: Salmonella enterica

| Compound | observed | technique | strain | time | pH | quantity | result |
| --- | --- | --- | --- | --- | --- | --- | --- |
| CO/N=C(\C(=O)N[C@@H]1C(=O)N2C(C(=O)O)=C(CSC(=O)c3ccco3)CS[C@H]12)c1csc(N)n1 | microbial growth |  | CHOLERAESUIS | 20 h | pH 7 | MIC | 1 µg/mL |
| CC1=NN(CNc2c(O)c(S(=O)(=O)O)cc3ccccc23)C(=O)C1=NNn1c(-c2ccccc2)nc2ccccc2c1=O | microbial growth | broth dilution | PARATYPHI | 24 h |  | MIC | 83.7 µM |
| CCCCCCCCCCCC(=O)OC[C@H]1O[C@@H](n2cc(C)c(=O)[nH]c2=O)C[C@@H]1O | microbial killing | broth dilution | TYPHI |  |  | MBC | 8 µg/mL (≈ 18.8 µM) |
| CO[C@H]1O[C@H](COC(c2ccccc2)(c2ccccc2)c2ccccc2)[C@@H](OC(=O)c2ccc(C(C)(C)C)cc2)[C@H](OC(=O)c2ccc(C(C)(C)C)cc2)[C@H]1OC(=O)c1ccc(C(C)(C)C)cc1 | microbial killing | broth dilution | TYPHI |  |  | MBC | 16 µg/mL (≈ 17.4 µM) |
| O=C1NN=C(N=Cc2ccccc2O)C1=NNn1c(-c2ccccc2)nc2ccccc2c1=O | microbial growth | broth dilution | PARATYPHI | 24 h |  | MIC | 55.4 µM |
| COc1cc(Cc2cnc(N)nc2N)cc(OC)c1OC | microbial growth |  | CHOLERAESUIS | 20 h | pH 5.5 | MIC | 0.5 µg/mL |
| [H]/N=C(/N)N[C@H]1[C@H](O)[C@@H](O)[C@H](O[C@@H]2O[C@@H](C)[C@](O)(C=O)[C@H]2O[C@@H]2O[C@@H](CO)[C@H](O)[C@@H](O)[C@@H]2NC)[C@@H](N/C(N)=N\[H])[C@@H]1O | microbial growth |  | TYPHI |  |  | IC50 | 8.1 µM |
| CCn1cc(C(=O)O)c(=O)c2ccc(C)nc21 | microbial growth |  | CHOLERAESUIS | 20 h | pH 7.2 | MIC | 4 µg/mL |
| CC1=NN(CNc2ccccc2)C(=O)C1=NNn1c(-c2ccccc2)nc2ccccc2c1=O | microbial growth | broth dilution | PARATYPHI | 24 h |  | MIC | 221 µM |
| CO[C@H]1/C=C/O[C@@]2(C)Oc3c(C)c(O)c4c(O)c(c(/C=N/N5CCN(C)CC5)c(O)c4c3C2=O)NC(=O)/C(C)=C\C=C\[C@H](C)[C@H](O)[C@@H](C)[C@@H](O)[C@@H](C)[C@H](OC(C)=O)[C@@H]1C | microbial growth |  | TYPHI |  |  | IC50 | 0.12 µM |
| CCCCCCCCCCCC(=O)OC[C@H]1O[C@@H](n2cc(C)c(=O)[nH]c2=O)C[C@@H]1OC(=O)c1ccc(C(C)(C)C)cc1 | microbial killing | broth dilution | TYPHI |  |  | MBC | 16 µg/mL (≈ 27.4 µM) |
